Screening results as filed in PubChem.
The full list was thinned out, with hits kept by preference.
DUSP1 inh = blocks human MKP-1 phosphatase activity; P28562; recombinant MKP-1, OMFP hydrolysis fluorescence; inhibition, %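 (compounds tested at a single concentration somewhere between 10 and 100 µM)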; hit rate 0.15% among 65,000; AID 374;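 active = inhibition above about 50%, limit read from the data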;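 also: 0% = DMSO max control wells and 100% = wells with enzyme stopped by NaOH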
Target sequence (P28562 whole entry, looked up): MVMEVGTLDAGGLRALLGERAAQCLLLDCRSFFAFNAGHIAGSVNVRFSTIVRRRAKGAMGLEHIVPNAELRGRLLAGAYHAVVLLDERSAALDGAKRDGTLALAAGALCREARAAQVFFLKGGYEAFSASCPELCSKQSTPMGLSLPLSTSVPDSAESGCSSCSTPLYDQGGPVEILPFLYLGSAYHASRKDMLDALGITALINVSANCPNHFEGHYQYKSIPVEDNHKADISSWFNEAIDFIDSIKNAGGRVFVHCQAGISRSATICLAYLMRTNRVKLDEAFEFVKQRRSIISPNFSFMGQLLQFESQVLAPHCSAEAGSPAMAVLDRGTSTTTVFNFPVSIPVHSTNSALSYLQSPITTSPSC
MMP13 inh = inhibitors of human MMP13; P45452; MMP-13 fTHP FRET cleavage, Mca fluorescence; inhibition, % at 4 µM; hit rate 0.07% among 65,000; AID 570;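 active = inhibition above the mean of compound-free control plate wells plus 3 SD, cut at about 14% in these data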;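 also: 0% = DMSO wells and 100% = wells with reference MMP-13 inhibitor after basal subtraction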
HePTP inhibitor = inhibitors of human HePTP phosphatase. P35236. recombinant HePTP phosphatase activity, OD absorbance. hit rate 0.64% among 110,000. inhibition, % at 20 µM; in the data active = inhibition above about 50%;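 also: plate controls were vehicle for no effect and reference inhibitor for full effect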
Cdc25B block = inhibitors of human Cdc25B phosphatase; hit rate 0.1% among 65,000; P30305; inhibition, %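 (compounds tested at 10 µM final in the well)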; recombinant Cdc25B, OMFP fluorescence Ex485/Em525; AID 368; in the data active = inhibition above about 50%
Ecoli WT expand = blocks growth of wild type E. coli BW25113 | AID 710 | hit rate 0.15% among 98,000 | OD600 absorbance | growth inhibition, % at 100 µM;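 active = growth inhibition above about 50% at one test dose, limit read from the data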;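 also: growth measured after 20 h incubation at 37 °C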
Ecoli tolC = growth inhibitors of E. coli BW25113 tolC mutant; OD615; hit rate 2.2% among 65,000; AID 573; growth inhibition, % at 10 µM (by protocol);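 active = growth inhibition at or above a cutoff equal to the mean over every tested compound plus 3 SD, cut at about 60% in these data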;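 also: growth measured after 20 h incubation at 37 °C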
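Doses: one dose of 10 µM final / Material: E. coli BW25113 ΔtolC::kan, tolC deletion mutant strain / Buffer or medium: LB with kanamycin 50 µg/mL / Evaluation: percent growth inhibition / Detection: optical density read at 615 nm / Incubation: 37 °C, 20 h exposure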
Active calls of the source: *; . = no result shown; ! = a repeat was not active.

SMILES | DUSP1 inh | MMP13 inh | HePTP inhibitor | Cdc25B block | Ecoli WT expand | Ecoli tolC
COc1ccc(O)c(C2NN=C(Cc3ccccc3)S2)c1 (centres undefined) | . | . | -10 | . | . | .
N#C/C(=C/c1cccc(Cl)c1)c1nc(-c2ccc(Cl)cc2)cs1 | . | . | 7 | . | . | .
N#CCCN(CCc1ccccc1)S(=O)(=O)c1cccc2nsnc12 | . | . | -12 | . | . | .
N#CCCN1CCN(c2cc(N3CCOCC3)c(F)cc2[N+](=O)[O-])CC1 | . | . | 3 | . | . | .
CCN1CCN(Cc2c(C)[nH]c3c(ccc4ccccc43)c2=O)CC1 | . | . | 2 | . | . | .
Cc1ccc(NC(=O)C2CC(=O)N(c3ccccc3C)C2)cc1 (centres undefined) | . | . | -4 | . | . | .
N#CC(C#N)=c1ccc2c(c1)N1C3=C(CCCC3)CC3CCCCC31N=2 (centres undefined) | 16 | 6 | 6 | -7 | -34 | 82*
S=C(c1ccc(-c2ccc(Cl)c(Cl)c2)o1)N1CCCCC1 | . | . | 9 | . | . | .
COc1ccc(-c2cc(C(=O)N3CC4(C)CC3CC(C)(C)C4)no2)cc1OC (centres undefined) | 37 | -8 | 5 | -18 | -6 | 71*
O=C(/C=C/c1cccc([N+](=O)[O-])c1)Nc1cccc(-c2nc3cc(Cl)ccc3o2)c1 | . | . | -1 | . | . | .
Cn1c(=O)c2c(SCC(=O)N3CCC(Cc4ccccc4)CC3)nc(C3CC3)nc2n(C)c1=O | 16 | -2 | 3 | -6 | . | 15
CC(C)(C)c1cc(C2Nc3cccc4cccc(c34)N2)cc(C(C)(C)C)c1O | . | . | -11 | . | . | .
O=C1N=c2ccc(Br)cc2=C1c1sc(NS(=O)(=O)Cc2ccccc2)nc1O | . | . | 29 | . | . | .
CN(C)c1ccc(/C=C2\SC(=S)N(C(Cc3ccccc3)C(=O)O)C2=O)cc1 (centres undefined) | . | . | 5 | . | . | .
O=[N+]([O-])c1cncc([N+](=O)[O-])c1Nc1ccc(Cl)cn1 | . | . | 87* | . | . | .
O=C(CSCC(=O)Nc1ccc(F)c([N+](=O)[O-])c1)Nc1ccccc1 | . | . | -17 | . | . | .
O=C(O)c1cccc(-c2ccc(C=C3C(=O)c4ccccc4C3=O)o2)c1 | . | . | 98* | . | . | .
O=C1Nc2ccccc2C1=Cc1nc2ccccc2c(=O)n1-c1ccccc1[N+](=O)[O-] | . | . | 1 | . | . | .
CC1CCCc2sc3nc(NCc4ccco4)n4ncnc4c3c21 (centres undefined) | 14 | -6 | 5 | -1 | -11 | 81*
CCC1CCCCN1C(=O)c1cc(-c2ccc(Cl)c(Cl)c2)on1 (centres undefined) | 27 | 7 | -2 | -14 | -9 | 100*
CC(C)Oc1ccc(Cc2cnc(N)nc2N)cc1 | . | . | -13 | . | 71* | .
Cc1ccc(-c2nnc(-c3ccc(Br)o3)o2)cc1 | . | . | 6 | . | . | .
COC(=O)c1ccc(C(=O)OC)c(NC(=O)CCC(=O)O)c1 | 0 | -32 | 102*! | -3 | 1 | -1
COC(=O)c1ccc(OC)c(CSc2nnc(COc3ccccc3)o2)c1 | -34 | -1 | 4 | -15 | 1 | 62*
O=C(O)C1C2CCC(O2)C1C(=O)NCc1ccc(F)cc1 (centres undefined) | . | . | 103* | . | . | .
SMILES | DUSP1 inh | MMP13 inh | HePTP inhibitor | Cdc25B block | Ecoli WT expand | Ecoli tolC
COC(=O)CN(c1ccc(OC)c(Cl)c1)S(C)(=O)=O | . | . | 9 | . | . | .
Cc1cccn2c(=O)c(/C=C3\SC(=S)N(CCc4ccccc4)C3=O)c(NCCCn3ccnc3)nc12 | . | . | 4 | . | . | .
CCOC(=O)c1c(C)[nH]c(N=Nc2cccc(OC)c2)c1C | . | . | 103* | . | . | .
CC1CCCCC1n1c(=S)[nH]c2ccccc2c1=O (centres undefined) | 10 | -1 | 2 | -19 | -2 | 100*
CCOC(=O)c1c(-c2ccc(OC)cc2)csc1NC(=O)C1CC=CCC1C(=O)O (centres undefined) | . | . | 105* | . | . | .
Cc1c(-c2ccco2)[n+](=O)c2c(n1[O-])CCC2 | -23 | -6 | 1 | -12 | -1 | -17
c1ccc2c(-c3nc(-c4ccncc4)no3)cccc2c1 | -3 | -20 | 10 | 0 | 0 | 4
CCCCOC(=O)Nc1ccc(C(=O)OC)cc1 | 9 | 0 | 4 | -8 | -6 | -16
O=C1N=c2ccccc2=C1c1cc(-c2ccccc2)oc1O | . | . | 56* | . | . | .
COc1ccc(Cl)cc1CN1CCN(c2nc(C)cc(C)c2C#N)CC1 | -26 | -3 | 2 | -31 | 1 | 97*
Cc1onc(-c2ccccc2Cl)c1C(=O)Nc1ccc(-n2nncc2-c2ccco2)cc1 | 35 | -2 | 6 | -7 | -4 | 44
Cc1ccc(NCC(=O)N/N=C\c2ccccc2OCC(=O)O)cc1 | . | . | 0 | . | . | .
O=C(Nc1ccccc1)Nc1nnc(CSCc2ccc(Cl)cc2)s1 | . | . | -7 | . | . | .
CC(NC(=O)c1ccco1)C1CCCO1 (centres undefined) | . | . | . | . | -2 | .
COc1cc(-c2nc(-c3cccc(C)c3)no2)cc(OC)c1OC | 10 | -4 | 1 | -29 | . | 67*
Cc1ccccc1NC(=O)c1ccc2ccccc2c1 | . | . | 6 | . | . | .
C=CCn1c(NC(=O)c2ccccc2Cl)c(C#N)c2nc3ccccc3nc21 | 20 | -18 | 9 | 26 | 0 | 84*
CCN(CC)c1ccc(/C=C(\C#N)c2nn(CCO)c(N)c2C#N)cc1 | . | . | -8 | . | . | .
C/C(=N\NC(=O)c1cc(C(C)(C)C)[nH]n1)c1ccc2ccccc2c1 | . | . | -10 | . | . | .
O=C(CSc1nnnn1-c1ccccc1)Nc1cccc([N+](=O)[O-])c1 | . | . | 6 | . | . | .
CCN(CC)c1nc(N)c2c(N)nc3c(c2c1C#N)CC(c1ccccc1)O3 (centres undefined) | 19 | -84 | 7 | -2 | -4 | 76*
Brc1ccccc1Cn1c(-c2cncs2)nc2ccccc21 | 4 | 4 | -5 | 2 | -1 | 62*
CCOC(=O)COc1nc(OC)nc(N2CCOCC2)n1 | 1 | 6 | 6 | 2 | 2 | -19
Cc1ccc(S(=O)(=O)Nc2cccc3ncccc23)s1 | 20 | 0 | 6 | 2 | -5 | 100*
c1ccc2c(c1)c1ccccc1n2CCCN1CCCCC1 | . | . | -1 | . | . | .
COc1ccc(-c2[nH]c(-c3cccc(OC)c3)nc2SCC(=O)NCc2ccco2)cc1 | -3 | -27 | 6 | -14 | -23 | 67*
Cc1[nH]c2c(Cl)cccc2c(=O)c1CN1CCCC1 | -2 | -1 | -3 | 63* | 10 | 0
CSc1ccc(/C=N/NC(=O)COc2c(Br)cc(Br)cc2Br)cc1 | . | . | 4 | . | . | .
